We go through 9 compounds from ChEMBL document CHEMBL1123252, “Design and synthesis of potent and specific renin inhibitors containing difluorostatine, difluorostatone, and related analogues” (J Med Chem, 1986).

This assay deals with T1, Renin (Homo sapiens, UniProt P00797).
T1 sequence (P00797 whole entry): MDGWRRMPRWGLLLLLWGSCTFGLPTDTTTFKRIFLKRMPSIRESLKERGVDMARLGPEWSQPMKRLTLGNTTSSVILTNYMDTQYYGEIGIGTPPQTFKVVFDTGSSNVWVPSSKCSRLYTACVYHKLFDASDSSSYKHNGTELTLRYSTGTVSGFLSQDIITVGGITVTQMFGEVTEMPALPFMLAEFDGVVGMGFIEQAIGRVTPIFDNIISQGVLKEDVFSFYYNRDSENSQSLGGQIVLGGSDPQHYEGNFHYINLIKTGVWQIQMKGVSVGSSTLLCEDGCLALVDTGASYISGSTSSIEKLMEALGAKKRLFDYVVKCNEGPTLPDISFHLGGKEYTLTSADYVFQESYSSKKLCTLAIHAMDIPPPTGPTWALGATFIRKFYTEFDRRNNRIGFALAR
The assay is described as follows: Inhibition of human plasma renin. In kind it is cell-free. In outline: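 Lyophilized human plasma with 0.1% EDTA, plus phenylmethanesulfonyl fluoride and maleate buffer pH 6.0. Inhibitor given in 1% Tween 80 in water. Angiotensin I generated over 90 min at 37 °C and measured by radioimmunoassay kit. Percent inhibition taken versus control tubes. IC50 estimated graphically from 3-4 concentrations on semilog plot.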

The term IC50 denotes the concentration that gives 50% inhibition. Low values mean higher potency, high ones lower potency.

Where a SMILES comes first, the peptide text is derived from it. [ ]: non-standard residue; d: D form. The star is where a group is joined. Ala(2H-imidazol-2-yl) = N[C@@H](CC1N=CC=N1)C(=O)O; Sta = CC(C)C[C@H](N)[C@@H](O)CC(=O)O; NHCH2(2-pyridyl) = c1ccc(CN*)nc1; Boc = CC(C)(C)OC(=O)*

In turn, `CC[C@H](C)[C@H](NC(=O)C(F)(F)C(=O)[C@H](CC(C)C)NC(=O)[C@H](CC1N=CC=N1)NC(=O)[C@H](Cc1ccccc1)NC(=O)OC(C)(C)C)C(=O)NCc1ccccn1` had an IC50 of 0.52 nM.

Regarding `CC[C@H](C)[C@H](NC(=O)CC(=O)[C@H](CC(C)C)NC(=O)[C@H](CC1N=CC=N1)NC(=O)[C@H](Cc1ccccc1)NC(=O)OC(C)(C)C)C(=O)NCc1ccccn1`, the IC50 is 34 nM.

`CC[C@H](C)[C@H](NC(=O)C(F)(F)[C@H](O)[C@H](CC(C)C)NC(=O)[C@H](CC1N=CC=N1)NC(=O)[C@H](Cc1ccccc1)NC(=O)OC(C)(C)C)C(=O)NCc1ccccn1` displayed an IC50 of 12 nM. This IC50 is about 2.8-fold lower than that of the compound before.

As to `CC[C@H](C)[C@H](NC(=O)C(F)(F)[C@H](O)[C@H](CC1CCCCC1)NC(=O)[C@H](CC1N=CC=N1)NC(=O)[C@H](Cc1ccccc1)NC(=O)OC(C)(C)C)C(=O)NCc1ccccn1`, the IC50 was determined as 0.57 nM.

On to `CC[C@H](C)[C@H](NC(=O)C(F)(F)[C@@H](O)[C@H](CC(C)C)NC(=O)[C@H](CC1N=CC=N1)NC(=O)[C@H](Cc1ccccc1)NC(=O)OC(C)(C)C)C(=O)NCc1ccccn1`, for which the IC50 was 730 nM.

Turning to `CC[C@H](C)[C@H](NC(=O)C(F)(F)[C@H](O)[C@H](Cc1ccccc1)NC(=O)[C@H](CC1N=CC=N1)NC(=O)[C@H](Cc1ccccc1)NC(=O)OC(C)(C)C)C(=O)NCc1ccccn1`, the midpoint of inhibition, the IC50, lay at 13 nM.

Regarding `CC[C@H](C)[C@H](NC(=O)C(F)(F)C(=O)[C@H](CC1CCCCC1)NC(=O)[C@H](CC1N=CC=N1)NC(=O)[C@H](Cc1ccccc1)NC(=O)OC(C)(C)C)C(=O)NCc1ccccn1`, the IC50 came to 2.5 nM.

Consider `CC[C@H](C)[C@H](NC(=O)C(F)(F)C(=O)[C@H](Cc1ccccc1)NC(=O)[C@H](CC1N=CC=N1)NC(=O)[C@H](Cc1ccccc1)NC(=O)OC(C)(C)C)C(=O)NCc1ccccn1`, for which half-maximal inhibition (IC50) required 1.3 nM.

For the compound `CC[C@H](C)[C@H](NC(=O)C[C@H](O)[C@H](CC(C)C)NC(=O)[C@H](CC1N=CC=N1)NC(=O)[C@H](Cc1ccccc1)NC(=O)OC(C)(C)C)C(=O)NCc1ccccn1` (Boc-F[Ala(2H-imidazol-2-yl)][Sta]I-{NHCH2(2-pyridyl)}), half-maximal inhibition (IC50) was put at 1.7 nM.
